B1: Osa-1-4 twister ribozyme (parent)
chain: CCGCCUAACACUGCCAAUGCCGGUCCCAAGCCCGGAUAAAAGUGGAGGGGGCGG

Variants of: B1
Experiment: self-cleavage, relative activity (ratio to wild type); higher = more cleavage; co-transcriptional
Procedure, shortened: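 The 48 positions downstream of the cleavage site in a 54-nucleotide Oryza sativa twister ribozyme template were synthesised at 97 % wild-type base and 1 % of each other base. The template was transcribed in vitro at 37 °C for 2 h, with self-cleavage allowed during transcription. Reads with or without upstream sequence after deep sequencing marked cleavage status, and relative activity is fraction cleaved normalised to wild type.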
With C52G G23C the self-cleavage was 0.09. With C52U G22A the self-cleavage was 0.91. C52U G22C showed a self-cleavage of 0.17. Variant C52U G22U has a self-cleavage of 0.88. With C52G G48U the self-cleavage was 0.09. Work on C52G G48A yielded a self-cleavage of 0.13. For C52G G48C, the self-cleavage was 0.1. With C52G G35U the self-cleavage was 0.91. With C52G G35C the self-cleavage was 0.36. Variant C52G G35A has a self-cleavage of 0.84. G51C U18A showed a self-cleavage of 0.12. Work on G51C U18C yielded a self-cleavage of 0.13. With G51C U18G the self-cleavage was 0.13. G51A U24A showed a self-cleavage of 0.08. In the case of G51A U24C, the self-cleavage is reported as 0.08. Variant G51A U24G has a self-cleavage of 0.02. C52U G35U showed a self-cleavage of 0.99. Variant C52U G35A has a self-cleavage of 0.96. Variant C52U G35C has a self-cleavage of 0.63. For G51C U43G, the self-cleavage was 0.06. Work on G51C U43C yielded a self-cleavage of 0.06. G51C U43A gave a self-cleavage of 0.06. With C52A G45U the self-cleavage was 0.1. C52A G45A showed a self-cleavage of 0.26. C52A G45C showed a self-cleavage of 0.07. Work on C52A G44C yielded a self-cleavage of 0.96. C52A G44A showed a self-cleavage of 0.98. With C52A G44U the self-cleavage was 0.93. Variant C52U G47A has a self-cleavage of 0.45. Work on C52U G47U yielded a self-cleavage of 0.4. With C52U G47C the self-cleavage was 0.12. In the case of G50C, the self-cleavage is reported as 1.03. G50U gave a self-cleavage of 1.02. Work on G51U U18C yielded a self-cleavage of 0.29. Work on G51U U18A yielded a self-cleavage of 0.31. In the case of G51U U18G, the self-cleavage is reported as 0.35. In the case of C52G G50U, the self-cleavage is reported as 0.24. Work on C52G G50C yielded a self-cleavage of 0.09. Variant C52G G50A has a self-cleavage of 0.85. With C52G U37G the self-cleavage was 1.02. C52G U37C showed a self-cleavage of 1.05. In the case of C52G U37A, the self-cleavage is reported as 0.81. C52U G51U gave a self-cleavage of 0.54. With C52U G51C the self-cleavage was 0.13. C52U G51A gave a self-cleavage of 0.88. For G50C U12G, the self-cleavage was 0.17. G50C U12A showed a self-cleavage of 0.35. Work on G50C U12C yielded a self-cleavage of 0.34. Work on C52G G34C yielded a self-cleavage of 0.17. In the case of C52G G34U, the self-cleavage is reported as 0.42. For C52G G34A, the self-cleavage was 0.77. With C52G the self-cleavage was 1.01. C52A gave a self-cleavage of 1.02. For C52U, the self-cleavage was 1.03. For C52A G48A, the self-cleavage was 0.14. In the case of C52A G48C, the self-cleavage is reported as 0.1. C52A G48U showed a self-cleavage of 0.07. In the case of G51A U43G, the self-cleavage is reported as 0.1. For G51A U43A, the self-cleavage was 0.25. G51A U43C gave a self-cleavage of 0.2. Variant G51C G54A has a self-cleavage of 0.09. With G51C G54U the self-cleavage was 0.12. G51C G54C showed a self-cleavage of 0.34. C52A U43A gave a self-cleavage of 0.85. With C52A U43C the self-cleavage was 0.5. In the case of C52A U43G, the self-cleavage is reported as 0.37. G50C G51C showed a self-cleavage of 0.08. Work on G50C G51A yielded a self-cleavage of 0.71. With G50C G51U the self-cleavage was 0.32. C52U G48A showed a self-cleavage of 0.15. Variant C52U G48C has a self-cleavage of 0.11. Variant C52U G48U has a self-cleavage of 0.11. G51U showed a self-cleavage of 0.44. In the case of G51C, the self-cleavage is reported as 0.17. For G51A, the self-cleavage was 0.77. G51U U12G showed a self-cleavage of 0.05. G51U U12C gave a self-cleavage of 0.08. Work on G51U U12A yielded a self-cleavage of 0.09. C52A G53A showed a self-cleavage of 0.92. Work on C52A G53C yielded a self-cleavage of 0.5. C52A G53U showed a self-cleavage of 0.8. C52U G53U showed a self-cleavage of 0.9. Work on C52U G53A yielded a self-cleavage of 1. C52U G53C showed a self-cleavage of 0.17.

Source: the RNAGym collection of RNA variant scans (doi:10.1002/anie.201605470)
